This note sets out measurements from ChEMBL document CHEMBL5107947, “Estimating the cooperativity of PROTAC-induced ternary complexes using 19F NMR displacement assay” (RSC Med Chem, 2021).

The source made the active and inactive calls. The rule behind the calls is not given here.

For assay [1], the target named is T1, Von Hippel-Lindau disease tumor suppressor/Elongin B/Elongin C (Homo sapiens, UniProt P40337). As to the kind of experiment: (§1) Displacement of (2S,4R)-N-(4-bromobenzyl)-4-hydroxy-1-(3,3,3-trifluoropropanoyl)pyrrolidine-2-carboxamide from VBC E3 ligase (unknown origin) binary complex by 19F NMR assay. The assay is classed as protein-complex assay. The gist of the method: (§2)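 Competitive 19F CPMG NMR displacement of spy molecule 19 (50 μM) from VBC (1 μM) across a titration of PROTAC concentrations. Free spy alone and spy with VBC served as the 100% and 0% displacement controls. For ternary runs Brd4(2) was present at 10 μM.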
T1 sequence (P40337 whole entry, looked up): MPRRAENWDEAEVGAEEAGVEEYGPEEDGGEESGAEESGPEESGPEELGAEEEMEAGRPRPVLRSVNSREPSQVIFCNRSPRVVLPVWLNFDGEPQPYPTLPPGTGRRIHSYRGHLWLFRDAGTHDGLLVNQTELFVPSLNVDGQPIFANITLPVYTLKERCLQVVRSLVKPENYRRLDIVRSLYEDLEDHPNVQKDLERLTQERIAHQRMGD

In assay [2] the target is T1, Von Hippel-Lindau disease tumor suppressor/Elongin B/Elongin C. The assay is described as follows: Displacement of (2S,4R)-N-(4-bromobenzyl)-4-hydroxy-1-(3,3,3-trifluoropropanoyl)pyrrolidine-2-carboxamide from VBC E3 ligase (unknown origin) binary complex assessed as inhibition constant by 19F NMR assay. It is filed as protein-complex assay. The gist of the method: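 Binary competition by 19F CPMG NMR, without Brd4(2): spy molecule 19 at 50 μM, VBC at 1 μM, titrated with increasing PROTAC concentrations. Spy molecule alone and spy molecule plus VBC served as 100% and 0% displacement references.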

For assay [3] the target is unchanged. The assay is described as follows: Binding affinity to VCB E3 ligase (unknown origin) assessed as binary equilibrium dissociation constant by 19F NMR assay. It is filed as protein-complex assay.
For assay [4], the target named is T2, von Hippel-Lindau disease tumor suppressor/Bromodomain-containing protein 4/Elongin-B/Elongin-C (Homo sapiens, UniProt O60885+P40337+Q15369+Q15370). As to the kind of experiment: Displacement of (2S,4R)-N-(4-bromobenzyl)-4-hydroxy-1-(3,3,3-trifluoropropanoyl)pyrrolidine-2-carboxamide from BRD4 bromodomain 2/VBC E3 ligase (unknown origin) ternary complex by 19F NMR assay. It is filed as protein assay. The gist of the method: (§3)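 19F CPMG NMR displacement of spy molecule 19 (50 μM) from VBC (1 μM) with increasing PROTAC concentrations, in the presence of 10 μM Brd4(2). Spectra of free spy molecule and spy molecule with VBC set 100% and 0% displacement.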
T2 sequence (P40337 whole entry, looked up, other chains not shown): as the sequence (P40337 whole entry, looked up) above
T2 sequence (Q15369 whole entry, looked up, other chains not shown): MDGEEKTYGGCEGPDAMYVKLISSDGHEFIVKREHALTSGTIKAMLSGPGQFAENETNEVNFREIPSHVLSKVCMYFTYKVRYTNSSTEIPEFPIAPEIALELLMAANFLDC
T2 sequence (Q15370 whole entry, looked up, other chains not shown): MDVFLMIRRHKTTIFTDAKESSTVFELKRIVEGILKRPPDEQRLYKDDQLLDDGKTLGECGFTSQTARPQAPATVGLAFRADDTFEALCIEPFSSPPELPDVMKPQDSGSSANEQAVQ

The target of assay [5] is T2, von Hippel-Lindau disease tumor suppressor/Bromodomain-containing protein 4/Elongin-B/Elongin-C. As to the kind of experiment: Displacement of (2S,4R)-N-(4-bromobenzyl)-4-hydroxy-1-(3,3,3-trifluoropropanoyl)pyrrolidine-2-carboxamide from BRD4 bromodomain 2/VBC E3 ligase (unknown origin) ternary complex assessed as inhibition constant by 19F NMR assay. The assay is classed as protein assay. A digest of the protocol: as §3

Assay [6] is filed under the species Homo sapiens. As to the kind of experiment: Co-operativity factor, ratio of Ki for displacement of (2S,4R)-N-(4-bromobenzyl)-4-hydroxy-1-(3,3,3-trifluoropropanoyl)pyrrolidine-2-carboxamide from VBC E3 ligase (unknown origin) binary complex assessed as inhibition constant to Ki for displacement of (2S,4R)-N-(4-bromobenzyl)-4-hydroxy-1-(3,3,3-trifluoropropanoyl)pyrrolidine-2-carboxamide from BRD4 bromodomain 2/VBC E3 ligase (unknown origin) ternary complex assessed as inhibition constant by 19F NMR assay.

For assay [7], the species on record is Homo sapiens. The assay is described as follows: Co-operativity factor, ratio of Ki for displacement of (2S,4R)-N-(4-bromobenzyl)-4-hydroxy-1-(3,3,3-trifluoropropanoyl)pyrrolidine-2-carboxamide from VBC E3 ligase (unknown origin) binary complex assessed as inhibition constant to Ki for displacement of (2S,4R)-N-(4-bromobenzyl)-4-hydroxy-1-(3,3,3-trifluoropropanoyl)pyrrolidine-2-carboxamide from BRD4 bromodomain 2/VBC E3 ligase (unknown origin) ternary complex assessed as inhibition constant by ITC assay. (ITC needs no label: the signal is the heat of the interaction.)

For assay [8], the species on record is Homo sapiens. The assay is described as follows: Co-operativity factor, ratio of Ki for displacement of (2S,4R)-N-(4-bromobenzyl)-4-hydroxy-1-(3,3,3-trifluoropropanoyl)pyrrolidine-2-carboxamide from VBC E3 ligase (unknown origin) binary complex assessed as inhibition constant to Ki for displacement of (2S,4R)-N-(4-bromobenzyl)-4-hydroxy-1-(3,3,3-trifluoropropanoyl)pyrrolidine-2-carboxamide from BRD4 bromodomain 2/VBC E3 ligase (unknown origin) ternary complex assessed as inhibition constant by SPR assay.

A short description of assay [9]: Displacement of (2S,4R)-N-(4-bromobenzyl)-4-hydroxy-1-(3,3,3-trifluoropropanoyl)pyrrolidine-2-carboxamide from BRD3 bromodomain 1/VBC E3 ligase (unknown origin) ternary complex by 19F NMR assay. Details: species or system Homo sapiens.
Assay [10] can be described thus: Displacement of (2S,4R)-N-(4-bromobenzyl)-4-hydroxy-1-(3,3,3-trifluoropropanoyl)pyrrolidine-2-carboxamide from BRD3 bromodomain 2/VBC E3 ligase (unknown origin) ternary complex by 19F NMR assay. Details: species or system Homo sapiens.
A short description of assay [11]: Displacement of (2S,4R)-N-(4-bromobenzyl)-4-hydroxy-1-(3,3,3-trifluoropropanoyl)pyrrolidine-2-carboxamide from BRD3 bromodomain 1/VBC E3 ligase (unknown origin) ternary complex assessed as inhibition constant by 19F NMR assay. Details: species or system Homo sapiens.
A short description of assay [12]: Displacement of (2S,4R)-N-(4-bromobenzyl)-4-hydroxy-1-(3,3,3-trifluoropropanoyl)pyrrolidine-2-carboxamide from BRD3 bromodomain 2/VBC E3 ligase (unknown origin) ternary complex assessed as inhibition constant by 19F NMR assay. Details: species or system Homo sapiens.
Assay [13] concerns the target T1, Von Hippel-Lindau disease tumor suppressor/Elongin B/Elongin C. The assay is described as follows: Displacement of (2S,4R)-N-(4-bromobenzyl)-4-hydroxy-1-(3,3,3-trifluoropropanoyl)pyrrolidine-2-carboxamide from dual VBC E3 ligase (unknown origin) ternary complex by 19F NMR assay. The assay is classed as protein-complex assay. A digest of the protocol:
(§4)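 Same 19F CPMG displacement format, with spy molecule 19 at 50 μM and VBC at 1 μM. PROTAC was titrated over a range of concentrations, with spy-only and spy+VBC spectra as the 100% and 0% displacement controls. IC50 was read as 50% dissociation of the spy–VBC complex.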

For assay [14] the target is unchanged. The assay is described as follows: Displacement of (2S,4R)-N-(4-bromobenzyl)-4-hydroxy-1-(3,3,3-trifluoropropanoyl)pyrrolidine-2-carboxamide from dual VBC E3 ligase (unknown origin) ternary complex assessed as inhibition constant by 19F NMR assay. The assay is classed as protein-complex assay. The gist of the method: as §4
The species named for assay [15] is Homo sapiens. The assay is described as follows: Co-operativity factor, ratio of Ki for displacement of (2S,4R)-N-(4-bromobenzyl)-4-hydroxy-1-(3,3,3-trifluoropropanoyl)pyrrolidine-2-carboxamide from VBC E3 ligase (unknown origin) binary complex assessed as inhibition constant to Ki for displacement of (2S,4R)-N-(4-bromobenzyl)-4-hydroxy-1-(3,3,3-trifluoropropanoyl)pyrrolidine-2-carboxamide from dual VBC E3 ligase (unknown origin) ternary complex assessed as inhibition constant by 19F NMR assay.

Assay [16] is filed under the species Homo sapiens. As to the kind of experiment: Co-operativity factor, ratio of Ki for displacement of (2S,4R)-N-(4-bromobenzyl)-4-hydroxy-1-(3,3,3-trifluoropropanoyl)pyrrolidine-2-carboxamide from VBC E3 ligase (unknown origin) binary complex assessed as inhibition constant to Ki for displacement of (2S,4R)-N-(4-bromobenzyl)-4-hydroxy-1-(3,3,3-trifluoropropanoyl)pyrrolidine-2-carboxamide from dual VBC E3 ligase (unknown origin) ternary complex assessed as inhibition constant by […].

The target of assay [17] is Von Hippel-Lindau disease tumor suppressor/Elongin B/Elongin C (Homo sapiens) (UniProt P40337+Q15370+Q15369). The assay is described as §1. The assay is classed as protein-complex assay. A digest of the protocol: as §2
Sequence of Von Hippel-Lindau disease tumor suppressor/Elongin B/Elongin C (Homo sapiens) (P40337 whole entry, looked up): as the sequence (P40337 whole entry, looked up) above
Sequence of Von Hippel-Lindau disease tumor suppressor/Elongin B/Elongin C (Homo sapiens) (Q15369 whole entry, looked up): as the sequence (Q15369 whole entry, looked up, other chains not shown) above
Sequence of Von Hippel-Lindau disease tumor suppressor/Elongin B/Elongin C (Homo sapiens) (Q15370 whole entry, looked up): as the sequence (Q15370 whole entry, looked up, other chains not shown) above

Broadly, the IC50 is the point on the concentration scale where inhibition reaches its midpoint. Higher therefore signals lower potency. The Ki is a measure of affinity in units of concentration, obtained from inhibition or displacement. In turn, `Cc1ncsc1-c1ccc(CNC(=O)[C@@H]2C[C@H](O)CN2C(=O)[C@@H](NC(=O)COCCOCCOCCOCCOCC(=O)N[C@H](C(=O)N2C[C@@H](O)C[C@H]2C(=O)NCc2ccc(-c3scnc3C)cc2)C(C)(C)C)C(C)(C)C)cc1` registered a half-maximal inhibitory concentration (IC50) in [1] of 888 nM. Moreover, the inhibition constant Ki in [2] is 287 nM.
One may read the Kd as the constant that tells how readily two partners part at equilibrium. Turning to `O=C(NCc1ccc(Br)cc1)[C@@H]1C[C@@H](O)CN1C(=O)CC(F)(F)F`, in assay [3], the dissociation constant Kd worked out at 145000 nM.
In the case of `CC(=O)N1c2ccc(-c3ccc(C(=O)NCCOCCOCCOCCOCC(=O)N[C@H](C(=O)N4C[C@H](O)C[C@H]4C(=O)NCc4ccc(-c5scnc5C)cc4)C(C)(C)C)cc3)cc2[C@H](Nc2ccc(Cl)cc2)C[C@@H]1C`, the IC50 in [4] was found to be 1310 nM; in assay [1], 1140 nM. In addition, the Ki came to 597 nM in assay [5] and 471 nM in [2]. Moreover, the Ratio Ki was 0.8 in the assay filed under Homo sapiens [6], 0.6 in the assay listed under Homo sapiens [7] and 0.4 in the assay listed under Homo sapiens [8].
Regarding `Cc1ncsc1-c1ccc(CNC(=O)[C@@H]2[C@H](F)[C@@H](O)CN2C(=O)[C@@H](NC(=O)COCCOCCOCCNC(=O)C[C@@H]2N=C(c3ccc(Cl)cc3)c3c(sc(C)c3C)-n3c(C)nnc32)C(C)(C)C)cc1`, the IC50 in [4] turned out to be 346 nM; in assay [1], 3020 nM. The Ki in [5] was 71 nM; in assay [2], 2060 nM. Moreover, the Ratio Ki in the assay filed under Homo sapiens [6] and in the assay listed under Homo sapiens [7] was 29 each time.
For `Cc1ncsc1-c1ccc(CNC(=O)[C@@H]2C[C@@H](O)CN2C(=O)CC(C)(C)C)cc1C(F)(F)F`, the dissociation constant (Kd) in assay [3] was 67000 nM.
For `Cc1ncsc1-c1ccc(CNC(=O)[C@@H]2C[C@@H](O)CN2C(=O)C(F)(F)F)cc1`, the Kd in assay [3] came out at 25000 nM.
For the molecule `Cc1ncsc1-c1ccc(CNC(=O)[C@@H]2C[C@@H](O)CN2C(=O)[C@@H](NC(=O)COCCOCCOCCNC(=O)C[C@@H]2N=C(c3ccc(Cl)cc3)c3c(sc(C)c3C)-n3c(C)nnc32)C(C)(C)C)cc1`, the half-maximal inhibitory concentration (IC50) in assay [9] came to 660 nM; in assay [10] it was 708 nM. For the same molecule, the results for the Ki in [11] and in assay [12] were 118 nM and 153 nM, respectively.
As for `Cc1ncsc1-c1ccc(CNC(=O)[C@@H]2C[C@@H](O)CN2C(=O)[C@@H](NC(=O)COCCOCCOCCOCCOCCOCC(=O)N[C@H](C(=O)N2C[C@H](O)C[C@H]2C(=O)NCc2ccc(-c3scnc3C)cc2)C(C)(C)C)C(C)(C)C)cc1`, in assay [13], the 50% inhibitory concentration (IC50) was 277 nM. In assay [14], the Ki was 39 nM. For the same molecule, the Ratio Ki in the assay listed under Homo sapiens [15] and in the assay listed under Homo sapiens [16] was 7 each time.
Take `CC(=O)N1c2ccc(-c3ccc(C(=O)NCCOCCOCC(=O)N[C@H](C(=O)N4C[C@H](O)C[C@H]4C(=O)NCc4ccc(-c5scnc5C)cc4)C(C)(C)C)cc3)cc2[C@H](Nc2ccc(Cl)cc2)C[C@@H]1C`: the IC50 is 2110 nM in [4] and 1210 nM in [1]. Further, the inhibitory constant (Ki) in [5] came out at 1190 nM; in assay [2] it was 529 nM. The Ratio Ki in the assay filed under Homo sapiens [6] amounted to 0.4; in the assay filed under Homo sapiens [7] it was 0.1; in the assay filed under Homo sapiens [8] it was 0.2.
Regarding `Cc1ncsc1-c1ccc(CNC(=O)[C@@H]2C[C@H](O)CN2C(=O)[C@@H](NC(=O)COCCOCCOCCOCCOCCOCC(=O)N[C@H](C(=O)N2C[C@@H](O)C[C@H]2C(=O)NCc2ccc(-c3scnc3C)cc2)C(C)(C)C)C(C)(C)C)cc1`, the outcome in assay [17] was Active.
